Measured values from paper PMC5629310 (Journal of Arthropod-Borne Diseases, 2017).
Like-named read-outs stand apart in the source and are kept apart here.

What was measured:
[1] = test system: mouse peritoneal macrophages; details: read-out: Cytotoxicity CC50, previous compounds 1a-b, ref Tahghighi et al. 2013; cited from earlier work
[2] = test system: Leishmania major promastigotes (vaccine strain MRHO/IR/75/ER); details: read-out: Anti-promastigote activity IC50; L. major promastigotes; previous compounds 1a-b; ref Tahghighi et al. 2013; cited from earlier work
[3] = test system: amastigote form of L. major in murine peritoneal macrophages; details: previous compounds 1a-b; result in words; ref Tahghighi et al. 2013; cited from earlier work
[4] = test system: Leishmania major promastigotes (vaccine strain MRHO/IR/75/ER); assay: Antileishmanial activity against Leishmania major promastigotes; assay type: cell-based; details: for IC50: Leishmania major, 24 h, read-out: Anti-promastigote activity IC50
[5] = Toxicity against macrophages; assay type: cell-based, mouse; details: BALB/c, mouse, mouse peritoneal macrophages
Summary of the method: (§1)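 BALB/c peritoneal macrophages, collected by PBS lavage, were kept in RPMI 1640 with 10% heat-inactivated FBS, 2mM glutamine and penicillin/streptomycin. Cells were seeded at 2×10^5/well and allowed to adhere. Medium was replaced with a graded series of test compound for 24 h at 37 °C, 5% CO2, with a DMSO negative control. Viability was read by MTT. Two independent experiments were run in triplicate, and CC50 was taken by linear regression.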

[6] = test system: mouse peritoneal macrophages; assay: Toxicity against macrophages; assay type: cell-based; details: CC50 macrophages / IC50 promastigotes
Summary of the method: as §1

## O=[N+]([O-])c1ccc(-c2nnc(NCCCO)s2)o1 [Compound 1a, 3-(5-(5-nitrofuran-2-yl)-1,3,4-thiadiazol-2-ylamino) propan-1-ol]
[1]
  CC50: 62.3 µM
[2]
  IC50: 18 ± 0.2 µM
[3]
  Number of intracellular amastigotes per macrophage, percentage of macrophage infectivity and infectivity index compared with control group: decreased

## O=[N+]([O-])c1ccc(-c2nnc(NCCCO)s2)s1 [Compound 1b, 3-(5-(5-nitrothiophen-2-yl)-1,3,4-thiadiazol-2-ylamino) propan-1-ol]
[1]
  CC50: 42.2 µM
[2]
  IC50: 3 ± 0.41 µM
[4]; promastigote IC50, 1b versus 1a
  fold more potent than 5-nitrofuran counterpart 1a: 6 fold
[3]
  Number of intracellular amastigotes per macrophage, percentage of macrophage infectivity and infectivity index compared with control group: decreased

## O=[N+]([O-])c1ccc(-c2nnc(N3CCC(O)CC3)s2)o1 [Compound 5a, 1-(5-(5-nitrofuran-2-yl)-1,3,4-thiadiazol-2-yl)piperidin-4-ol]
[5]
  CC50 at 24 h: 78.5 µM
[6]
  SI (selectivity index CC50/IC50): 1.14
[4]
  IC50: 68.9 ± 0.107 µM

## O=[N+]([O-])c1ccc(-c2nnc(N3CCC(O)CC3)s2)s1 [Compound 5b, 1-(5-(5-nitrothiophen-2-yl)-1,3,4-thiadiazol-2-yl)piperidin-4-ol]
[5]
  CC50 at 24 h: 63.6 µM
[6]
  SI (selectivity index CC50/IC50): 2.35
[4]
  IC50: 27 ± 0.12 µM

## OC(Cn1cncn1)(Cn1cncn1)c1ccc(F)cc1F [Fluconazole, reference compound]
[4]
  IC50: 941.1 ± 4.98 µM
